In ChEMBL document CHEMBL1139526, “Synthesis, antiviral activity, and mechanism of drug resistance of D- and L-2',3'-didehydro-2',3'-dideoxy-2'-fluorocarbocyclic nucleosides” (J Med Chem, 2005):

Experiments:
[1] = test system: PBMC; experiment: Inhibitory concentration was determined against PHA stimulated human peripheral blood mononuclear cells; type: functional, cell-based
Summary of the method: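 Uninfected PHA-stimulated PBM cells from healthy HIV/HBV-seronegative donors were isolated by Ficoll-Hypaque and seeded at 5 × 10⁴ cells/well. Cells were incubated 5 days at 37 °C with 10-fold serial dilutions. Read-out was MTT reduction at 570 nm after overnight dye and solubilization. IC50 was taken by median-effect analysis.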

[2] = test system: PBMC; experiment: Effective concentration to inhibit HIV-1 activity in human peripheral blood mononuclear cells; type: functional, cell-based
Summary of the method: (§1)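 HIV-1 LAI was the reference virus. Human PBM cells were infected in bulk for 1 h at 100 TCID50/1 × 10⁷ cells (flask) or 200 TCID50/6 × 10⁵ cells/well. Cells went into 10-fold serial compound dilutions in RPMI-1640 with 16% FBS, DEAE-dextran and IL-2, 5 days at 37 °C. Read-out was supernatant RT activity ([³H]TTP, poly(rA)·oligo(dT)). EC50 was taken by the median effect method.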

[3] = test system: CCRF-CEM; experiment: Inhibitory concentration against CEM cell line; type: functional, cell-based; details: Homo sapiens
Summary of the method: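 CEM T-lymphoblastoid cells in log phase, 2.5 × 10³ cells/well, were exposed to 10-fold serial dilutions for 4 days at 37 °C and 5% CO₂. MTT was added overnight, then solubilized, with absorbance read at 570 nm. IC50 was taken from median-effect analysis.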

[4] = test system: Vero; experiment: Inhibitory concentration against uninfected Vero cells; type: functional, cell-based; details: Chlorocebus sabaeus
Summary of the method: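 Uninfected Vero cells in log phase, 5 × 10³ cells/well, were exposed to 10-fold serial drug dilutions for 3 days at 37 °C. Viability was read by MTT overnight, solubilized, at 570 nm. IC50 came from the median effect method.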

[5] = test system: PBMC; experiment: In vitro effective concentration against HIV-1 in human peripheral blood mononuclear cells; type: functional, cell-based; summary of the method: as §1
[6] = test system: PBMC; experiment: (§2) In vitro effective concentration against […] wild type HIV-1 in human peripheral blood mononuclear cells; type: functional, cell-based
Summary of the method: (§3)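 Molecular clones were used: wild-type HIV-1 xxBru and lamivudine-resistant HIV-1 M184Vpitt. Human PBM cells were infected in bulk for 1 h, then cultured in 10-fold serial compound dilutions with IL-2 for 5 days at 37 °C. Pelleted supernatant virus was assayed for RT activity, 2 h at 37 °C with [³H]TTP. EC50/EC90 came from median-effect analysis. Fold increase is M184V EC50 over xxBRU EC50.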

[7] = test system: PBMC; experiment: as §2; type: functional; summary of the method: as §3
[8] = test system: MT4; experiment: In vitro effective concentration against HIV-1 in MT-4 cells; type: functional, cell-based; details: Homo sapiens
[9] = test system: PBMC; experiment: In vitro effective concentration against HBV in human peripheral blood mononuclear cells; type: functional, cell-based
[10] = test system: PBMC; experiment: Fold increase in ratio of EC50 against HIV-1 M184V to that of EC50 against HIV-1wild type; type: functional, Homo sapiens
Summary of the method: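 PHA-stimulated human PBM cells infected in bulk for 1 h with the molecular clones HIV-1 xxBru (wild type) or M184Vpitt, then added to 10-fold serial drug dilutions. Cultured 5 days at 37 °C. Supernatant virus was pelleted and its RT activity measured by [3H]TTP incorporation on poly(rA)·oligo(dT). EC50 by the median effect method; fold increase = EC50 M184V / EC50 xxBru.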

[11] = test system: PBMC
[12] = test system: PBMC; experiment: In vitro effective concentration against Lamivudine resistant HIV-1 mutant M184V in human peripheral blood mononuclear cells; type: functional

| Compound | IC50 [1] [µM] | EC50 [2] [µM] | IC50 [3] [µM] | IC50 [4] [µM] | EC50 [5] [µM] | other results |
| --- | --- | --- | --- | --- | --- | --- |
| OC[C@H]1C=C(F)[C@@H](n2cnc3c(O)ncnc32)C1 | > 100 | > 100 | 91.3 | > 100 | – | – |
| Nc1ccn([C@@H]2S[C@H](CO)C=C2F)c(=O)n1 | – | – | – | – | 1.3 | – |
| Cc1cn([C@H]2C[C@H](N=[N+]=[N-])[C@@H](CO)O2)c(=O)[nH]c1=O [ZIDOVUDINE] | > 100 | 0.0018 | – | – | – | – |
| Nc1ncnc2c1ncn2[C@H]1C=C(F)C(CO)O1 (single isomer, unassigned) | – | – | – | – | 4.4 | – |
| Cc1cn([C@H]2C[C@@H](CO)C=C2F)c(=O)[nH]c1=O | > 100 | > 100 | > 100 | > 100 | – | – |
| Nc1ccn([C@@H]2C[C@H](CO)C=C2F)c(=O)n1 | > 100 | > 100 | > 100 | > 100 | – | – |
| Nc1ccn([C@H]2C[C@@H](CO)C=C2F)c(=O)n1 | > 100 | 37.7 | > 100 | > 100 | – | – |
| Nc1ccn([C@@H]2CS[C@H](CO)O2)c(=O)n1 [LAMIVUDINE] | – | – | – | – | – | EC50 [6]: 0.027 µM; EC90 [7]: 0.25 µM |
| Nc1nc(O)c2ncn([C@H]3C[C@@H](CO)C=C3F)c2n1 | > 100 | > 100 | > 100 | > 100 | – | – |
| Nc1nc(=O)n([C@H]2C=C(F)[C@@H](CO)S2)cc1F | – | – | – | – | 0.15 | – |
| Cc1cn([C@@H]2C[C@H](CO)C=C2F)c(=O)[nH]c1=O | > 100 | > 100 | > 100 | > 100 | – | – |
| Nc1nc(=O)n([C@H]2C=C(F)C(CO)O2)cc1F (single isomer, unassigned) | – | – | – | – | 0.82 | – |
| Nc1ccn([C@H]2C=C(F)[C@@H](CO)S2)c(=O)n1 | – | – | – | – | 0.12 | – |
| Nc1nc2c(ncn2[C@H]2C=C[C@@H](CO)C2)c(=O)[nH]1 [CARBOVIR] | – | – | – | – | 0.55 | IC50 [8]: 4.6 µM |
| Nc1nc(=O)n([C@@H]2O[C@H](CO)C=C2F)cc1F | – | – | – | – | 0.17 | EC50 [9]: 0.22 µM |
| O=c1ccn([C@@H]2C[C@H](CO)C=C2F)c(=O)[nH]1 | > 100 | > 100 | > 100 | > 100 | – | – |
| Nc1nc(O)c2ncn([C@@H]3C[C@H](CO)C=C3F)c2n1 | > 100 | 37.8 | > 100 | > 100 | 37.8 | – |
| O=c1ccn([C@H]2C[C@@H](CO)C=C2F)c(=O)[nH]1 | > 100 | > 100 | > 100 | > 100 | – | – |
| Nc1ncnc2c1ncn2[C@@H]1C[C@H](CO)C=C1F | > 100 | 72.8 | > 100 | > 100 | 72.8 | – |
| Nc1ncnc2c1ncn2[C@H]1C[C@@H](CO)C=C1F | > 100 | 0.77 | > 100 | > 100 | – | Fold increase [10]: 98; EC50 [6]: 0.77 µM; EC50 [11]: 75.3 µM; EC90 [12]: > 100 µM; EC90 [7]: 8.34 µM |
| Nc1ccn([C@@H]2O[C@H](CO)C=C2F)c(=O)n1 | – | – | – | – | 0.51 | EC50 [9]: 0.8 µM |
| Nc1ncnc2c1ncn2[C@@H]1O[C@H](CO)C=C1F | – | – | – | – | 1.5 | EC50 [9]: 1.7 µM |
| OC[C@@H]1C=C(F)[C@H](n2cnc3c(O)ncnc32)C1 | > 100 | > 100 | > 100 | > 100 | – | – |
